Assay results from ChEMBL document CHEMBL3352626, “Synthesis and biological evaluation of novel oxindole-based RTK inhibitors as anti-cancer agents” (Bioorg Med Chem, 2014).
Activity calls are given as the source filed them. The calls are words filed in the database; no cut-off is given here.

How the values were obtained:
[1] = Antiproliferative activity against human Bel7402 cells at 10 uM after 72 hrs by MTS assay; type: functional, Bel-7402
[2] = test system: A549; assay: Cell cycle arrest at G1 phase in human A549 cells at 3 to 6 uM after 24 hrs by flow cytometry; type: functional, cell-based
Procedure, shortened: (§1)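 Cells seeded in 60 mm plates, treated for 24 h, washed twice in PBS and fixed in ice-cold 75% ethanol. Stained overnight at 4 °C with PI ([…]) containing RNase 180 U/ml, 0.15% Triton X-100 and polyethylene glycol in 4 mmol/l citrate, pH 7.8. DNA content measured by FACScan flow cytometry against a DMSO group. Mean ± SEM of three independent experiments.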

[3] = molecular target: T1, Serine/threonine-protein kinase Sgk1 (Homo sapiens) (UniProt O00141); assay: Inhibition of recombinant SGK1 (unknown origin) at 1 uM after 1 hr by microfluidic assay
T1 sequence (whole entry): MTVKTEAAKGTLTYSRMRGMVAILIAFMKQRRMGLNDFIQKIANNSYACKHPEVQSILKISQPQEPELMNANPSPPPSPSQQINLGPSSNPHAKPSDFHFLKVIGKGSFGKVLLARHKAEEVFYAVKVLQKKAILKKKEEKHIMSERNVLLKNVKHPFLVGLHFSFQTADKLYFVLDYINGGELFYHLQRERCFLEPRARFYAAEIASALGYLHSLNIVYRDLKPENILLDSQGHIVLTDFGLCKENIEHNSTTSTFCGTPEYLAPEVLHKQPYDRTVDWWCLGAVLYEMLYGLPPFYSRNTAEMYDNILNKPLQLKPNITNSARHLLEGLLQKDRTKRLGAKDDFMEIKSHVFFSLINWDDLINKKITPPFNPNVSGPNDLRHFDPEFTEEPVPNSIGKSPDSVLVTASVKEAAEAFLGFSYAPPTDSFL
Procedure, shortened: (§2)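 Caliper microfluidic mobility-shift assay using recombinant kinases from Carna. Enzyme, substrate, ATP (at Km) and compound reacted for 1 h, then stopped with EDTA. Substrate-to-phosphoproduct conversion read on EZ Reader II. Percent inhibition calculated relative to no-enzyme blanks and full-reaction wells, each containing 2.5% DMSO.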

[4] = molecular target: Vascular endothelial growth factor receptor 2 (Homo sapiens) (UniProt P35968); assay: Inhibition of recombinant KDR (unknown origin) at 1 uM after 1 hr by microfluidic assay; procedure, shortened: as §2
Chain of Vascular endothelial growth factor receptor 2 (Homo sapiens) (P35968 whole entry): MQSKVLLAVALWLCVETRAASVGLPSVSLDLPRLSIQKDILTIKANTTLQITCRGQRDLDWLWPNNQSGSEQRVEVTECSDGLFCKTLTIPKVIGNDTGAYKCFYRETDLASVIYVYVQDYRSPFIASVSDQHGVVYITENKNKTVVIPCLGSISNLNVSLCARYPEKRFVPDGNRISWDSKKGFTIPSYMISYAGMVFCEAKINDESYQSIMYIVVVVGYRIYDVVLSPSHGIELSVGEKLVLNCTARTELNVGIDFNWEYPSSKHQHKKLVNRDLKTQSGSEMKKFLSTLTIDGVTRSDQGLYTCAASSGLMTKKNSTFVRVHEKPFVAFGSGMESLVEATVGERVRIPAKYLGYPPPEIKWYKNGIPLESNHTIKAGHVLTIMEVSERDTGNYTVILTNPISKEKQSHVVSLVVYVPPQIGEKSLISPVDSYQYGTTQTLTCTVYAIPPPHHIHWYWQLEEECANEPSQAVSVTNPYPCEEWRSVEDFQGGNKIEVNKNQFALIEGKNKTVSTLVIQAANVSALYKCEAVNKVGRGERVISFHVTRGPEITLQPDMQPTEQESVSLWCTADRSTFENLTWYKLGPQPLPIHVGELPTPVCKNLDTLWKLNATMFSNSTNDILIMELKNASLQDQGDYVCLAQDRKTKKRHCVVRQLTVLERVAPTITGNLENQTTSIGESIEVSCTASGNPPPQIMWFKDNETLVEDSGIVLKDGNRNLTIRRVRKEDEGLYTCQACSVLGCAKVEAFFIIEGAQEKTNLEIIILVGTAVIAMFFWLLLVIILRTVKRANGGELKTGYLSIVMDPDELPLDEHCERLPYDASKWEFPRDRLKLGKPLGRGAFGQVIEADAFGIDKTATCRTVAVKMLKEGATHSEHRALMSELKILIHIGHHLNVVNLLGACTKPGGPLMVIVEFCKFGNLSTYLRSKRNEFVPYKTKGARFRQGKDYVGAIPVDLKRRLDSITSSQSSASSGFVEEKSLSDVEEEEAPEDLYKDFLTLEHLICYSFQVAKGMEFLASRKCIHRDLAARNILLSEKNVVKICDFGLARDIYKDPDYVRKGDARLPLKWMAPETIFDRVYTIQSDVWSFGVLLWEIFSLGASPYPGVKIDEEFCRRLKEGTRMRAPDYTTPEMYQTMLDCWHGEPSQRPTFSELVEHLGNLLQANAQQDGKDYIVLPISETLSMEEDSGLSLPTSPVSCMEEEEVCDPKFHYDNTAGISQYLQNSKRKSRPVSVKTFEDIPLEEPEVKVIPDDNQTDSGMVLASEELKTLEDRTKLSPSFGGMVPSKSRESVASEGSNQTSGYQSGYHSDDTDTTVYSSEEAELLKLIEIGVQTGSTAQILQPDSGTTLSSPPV

[5] = molecular target: T2, Aurora kinase B (Homo sapiens, UniProt Q96GD4); assay: Inhibition of recombinant Aur B (unknown origin) after 1 hr by microfluidic assay; procedure, shortened: as §2
T2 sequence (Q96GD4 whole entry): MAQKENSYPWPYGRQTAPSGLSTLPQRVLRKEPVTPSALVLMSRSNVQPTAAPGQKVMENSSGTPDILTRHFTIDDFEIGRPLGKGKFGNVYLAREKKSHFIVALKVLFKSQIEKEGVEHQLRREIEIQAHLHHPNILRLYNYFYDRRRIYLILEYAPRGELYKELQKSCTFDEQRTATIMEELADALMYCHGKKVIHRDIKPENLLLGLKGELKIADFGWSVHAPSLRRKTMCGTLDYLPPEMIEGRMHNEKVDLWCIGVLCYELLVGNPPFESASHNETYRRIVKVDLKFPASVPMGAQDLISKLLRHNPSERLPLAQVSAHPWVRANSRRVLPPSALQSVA

[6] = Cell cycle arrest in human PM8910 cells assessed as reduction of cells in S phase at 3 to 6 uM after 24 hrs by flow cytometry; type: functional, cell-based; procedure, shortened: as §1
[7] = molecular target: T1, Serine/threonine-protein kinase Sgk1 (Homo sapiens); assay: Inhibition of recombinant SGK1 (unknown origin) at 0.1 uM after 1 hr by microfluidic assay; procedure, shortened: as §2
[8] = Cell cycle arrest at G1 phase in human PM8910 cells at 3 to 6 uM after 24 hrs by flow cytometry; type: functional, cell-based; procedure, shortened: as §1
[9] = Antiproliferative activity against human PM8910 cells after 72 hrs by MTS assay; type: functional, cell-based; conditions: PM8910, 72 h
Procedure, shortened: (§3)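 Cells at 4 × 10^4 cells/ml, seeded and left overnight, then exposed in triplicate to 30, 10, 3, 1, 0.3 and 0.1 µM compound in DMSO for 72 h at 37 °C under 5% CO2. MTS dye added for 4 h and absorbance read at 490 nm. Inhibition = (1 − OD treated/OD DMSO control) × 100. IC50 derived from the dilution series.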

[10] = Antiproliferative activity against human H460 cells after 72 hrs by MTS assay; type: functional, cell-based; conditions: NCI-H460, 72 h; procedure, shortened: as §3
[11] = Antiproliferative activity against human SGC7901 cells after 72 hrs by MTS assay; type: functional, cell-based; conditions: SGC-7901, 72 h; procedure, shortened: as §3
[12] = test system: A549; assay: Antiproliferative activity against human A549 cells at 10 uM after 72 hrs by MTS assay; type: functional
[13] = Antiproliferative activity against human H460 cells at 10 uM after 72 hrs by MTS assay; type: functional, NCI-H460
[14] = Antiproliferative activity against rat NRK-52E cells after 72 hrs by MTS assay; type: cell-based
[15] = Cell cycle arrest in human SGC7901 cells assessed as reduction of cells in S phase at 3 to 6 uM after 24 hrs by flow cytometry; type: functional, cell-based; conditions: SGC-7901; procedure, shortened: as §1
[16] = test system: A549; assay: Cell cycle arrest in human A549 cells assessed as reduction of cells in S phase at 3 to 6 uM after 24 hrs by flow cytometry; type: functional, cell-based; procedure, shortened: as §1
[17] = molecular target: T2, Aurora kinase B; assay: Inhibition of recombinant Aur B (unknown origin) at 0.1 uM after 1 hr by microfluidic assay; procedure, shortened: as §2
[18] = molecular target: T3, Mast/stem cell growth factor receptor Kit (Homo sapiens, UniProt P10721); assay: Inhibition of recombinant c-Kit (unknown origin) after 1 hr by microfluidic assay; procedure, shortened: as §2
T3 sequence (P10721 whole entry): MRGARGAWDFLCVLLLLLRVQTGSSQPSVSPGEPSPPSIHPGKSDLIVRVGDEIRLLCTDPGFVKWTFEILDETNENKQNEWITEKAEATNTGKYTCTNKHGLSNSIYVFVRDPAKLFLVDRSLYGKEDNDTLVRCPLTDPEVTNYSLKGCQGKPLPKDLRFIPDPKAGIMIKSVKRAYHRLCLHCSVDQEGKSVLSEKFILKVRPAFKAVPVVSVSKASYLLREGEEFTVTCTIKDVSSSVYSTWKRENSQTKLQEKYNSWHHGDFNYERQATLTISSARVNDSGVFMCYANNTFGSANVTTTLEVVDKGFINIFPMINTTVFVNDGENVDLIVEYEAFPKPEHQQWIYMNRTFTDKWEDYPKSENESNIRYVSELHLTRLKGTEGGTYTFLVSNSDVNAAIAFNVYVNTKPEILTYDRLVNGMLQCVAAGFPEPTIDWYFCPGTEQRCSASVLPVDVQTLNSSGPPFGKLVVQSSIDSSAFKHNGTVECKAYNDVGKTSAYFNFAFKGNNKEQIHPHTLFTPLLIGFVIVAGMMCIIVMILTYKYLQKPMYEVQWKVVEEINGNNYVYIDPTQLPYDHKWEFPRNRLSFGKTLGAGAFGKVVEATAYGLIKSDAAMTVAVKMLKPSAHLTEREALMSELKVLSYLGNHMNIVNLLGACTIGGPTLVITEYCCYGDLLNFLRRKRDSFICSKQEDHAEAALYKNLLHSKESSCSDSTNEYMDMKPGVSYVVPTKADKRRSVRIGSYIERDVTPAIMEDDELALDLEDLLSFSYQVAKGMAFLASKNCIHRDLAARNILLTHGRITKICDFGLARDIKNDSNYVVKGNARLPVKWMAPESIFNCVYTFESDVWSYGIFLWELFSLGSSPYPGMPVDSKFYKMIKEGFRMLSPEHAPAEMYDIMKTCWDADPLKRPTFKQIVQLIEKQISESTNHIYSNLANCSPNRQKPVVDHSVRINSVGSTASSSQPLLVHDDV

[19] = molecular target: Vascular endothelial growth factor receptor 2 (Homo sapiens) (UniProt P35968); assay: Inhibition of recombinant KDR (unknown origin) at 0.1 uM after 1 hr by microfluidic assay; procedure, shortened: as §2
[20] = molecular target: T3, Mast/stem cell growth factor receptor Kit; assay: Inhibition of recombinant c-Kit (unknown origin) at 1 uM after 1 hr by microfluidic assay; procedure, shortened: as §2
[21] = molecular target: T3, Mast/stem cell growth factor receptor Kit; assay: Inhibition of recombinant c-Kit (unknown origin) at 0.1 uM after 1 hr by microfluidic assay; procedure, shortened: as §2
[22] = molecular target: T1, Serine/threonine-protein kinase Sgk1 (Homo sapiens); assay: Inhibition of recombinant SGK1 (unknown origin) at 10 uM after 1 hr by microfluidic assay; procedure, shortened: as §2
[23] = Antiproliferative activity against human PM8910 cells at 10 uM after 72 hrs by MTS assay; type: functional
[24] = molecular target: Platelet-derived growth factor receptor beta (Homo sapiens) (UniProt P09619); assay: Inhibition of recombinant PDGFRb (unknown origin) at 10 uM after 1 hr by microfluidic assay; procedure, shortened: as §2
Chain of Platelet-derived growth factor receptor beta (Homo sapiens) (P09619 whole entry): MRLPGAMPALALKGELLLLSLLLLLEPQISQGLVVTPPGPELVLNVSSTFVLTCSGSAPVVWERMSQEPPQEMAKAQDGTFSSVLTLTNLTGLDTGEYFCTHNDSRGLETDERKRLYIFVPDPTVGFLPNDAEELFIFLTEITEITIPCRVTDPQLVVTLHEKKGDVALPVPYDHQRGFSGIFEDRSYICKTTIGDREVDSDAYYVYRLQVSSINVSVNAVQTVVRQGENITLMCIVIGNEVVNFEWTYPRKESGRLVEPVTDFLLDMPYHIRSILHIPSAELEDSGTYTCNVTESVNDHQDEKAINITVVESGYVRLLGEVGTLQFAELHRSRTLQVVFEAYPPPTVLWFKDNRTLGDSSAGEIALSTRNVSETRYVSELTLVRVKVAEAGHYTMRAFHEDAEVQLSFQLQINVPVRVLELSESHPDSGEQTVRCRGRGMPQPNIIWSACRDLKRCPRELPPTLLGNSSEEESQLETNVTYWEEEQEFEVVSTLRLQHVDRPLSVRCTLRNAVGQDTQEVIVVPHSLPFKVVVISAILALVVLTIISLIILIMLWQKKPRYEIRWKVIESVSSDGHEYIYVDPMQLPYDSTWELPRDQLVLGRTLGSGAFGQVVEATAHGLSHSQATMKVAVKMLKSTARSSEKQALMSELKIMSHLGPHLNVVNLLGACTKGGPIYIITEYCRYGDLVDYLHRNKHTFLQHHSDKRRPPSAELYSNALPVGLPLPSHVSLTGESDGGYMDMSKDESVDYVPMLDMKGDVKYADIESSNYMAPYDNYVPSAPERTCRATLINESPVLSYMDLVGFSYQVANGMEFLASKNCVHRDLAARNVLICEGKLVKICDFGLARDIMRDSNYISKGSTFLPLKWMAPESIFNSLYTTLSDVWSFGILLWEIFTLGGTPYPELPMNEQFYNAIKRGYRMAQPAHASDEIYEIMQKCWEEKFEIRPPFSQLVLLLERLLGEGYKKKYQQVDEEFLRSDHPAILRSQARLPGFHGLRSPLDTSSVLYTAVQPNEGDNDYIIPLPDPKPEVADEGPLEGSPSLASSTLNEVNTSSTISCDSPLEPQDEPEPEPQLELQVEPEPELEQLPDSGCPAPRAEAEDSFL

[25] = molecular target: T2, Aurora kinase B; assay: Inhibition of recombinant Aur B (unknown origin) at 1 uM after 1 hr by microfluidic assay; procedure, shortened: as §2
[26] = molecular target: Epidermal growth factor receptor (Homo sapiens) (UniProt P00533); assay: Inhibition of recombinant EGFR (unknown origin) at 1 uM after 1 hr by microfluidic assay; procedure, shortened: as §2
Chain of Epidermal growth factor receptor (Homo sapiens) (P00533 whole entry): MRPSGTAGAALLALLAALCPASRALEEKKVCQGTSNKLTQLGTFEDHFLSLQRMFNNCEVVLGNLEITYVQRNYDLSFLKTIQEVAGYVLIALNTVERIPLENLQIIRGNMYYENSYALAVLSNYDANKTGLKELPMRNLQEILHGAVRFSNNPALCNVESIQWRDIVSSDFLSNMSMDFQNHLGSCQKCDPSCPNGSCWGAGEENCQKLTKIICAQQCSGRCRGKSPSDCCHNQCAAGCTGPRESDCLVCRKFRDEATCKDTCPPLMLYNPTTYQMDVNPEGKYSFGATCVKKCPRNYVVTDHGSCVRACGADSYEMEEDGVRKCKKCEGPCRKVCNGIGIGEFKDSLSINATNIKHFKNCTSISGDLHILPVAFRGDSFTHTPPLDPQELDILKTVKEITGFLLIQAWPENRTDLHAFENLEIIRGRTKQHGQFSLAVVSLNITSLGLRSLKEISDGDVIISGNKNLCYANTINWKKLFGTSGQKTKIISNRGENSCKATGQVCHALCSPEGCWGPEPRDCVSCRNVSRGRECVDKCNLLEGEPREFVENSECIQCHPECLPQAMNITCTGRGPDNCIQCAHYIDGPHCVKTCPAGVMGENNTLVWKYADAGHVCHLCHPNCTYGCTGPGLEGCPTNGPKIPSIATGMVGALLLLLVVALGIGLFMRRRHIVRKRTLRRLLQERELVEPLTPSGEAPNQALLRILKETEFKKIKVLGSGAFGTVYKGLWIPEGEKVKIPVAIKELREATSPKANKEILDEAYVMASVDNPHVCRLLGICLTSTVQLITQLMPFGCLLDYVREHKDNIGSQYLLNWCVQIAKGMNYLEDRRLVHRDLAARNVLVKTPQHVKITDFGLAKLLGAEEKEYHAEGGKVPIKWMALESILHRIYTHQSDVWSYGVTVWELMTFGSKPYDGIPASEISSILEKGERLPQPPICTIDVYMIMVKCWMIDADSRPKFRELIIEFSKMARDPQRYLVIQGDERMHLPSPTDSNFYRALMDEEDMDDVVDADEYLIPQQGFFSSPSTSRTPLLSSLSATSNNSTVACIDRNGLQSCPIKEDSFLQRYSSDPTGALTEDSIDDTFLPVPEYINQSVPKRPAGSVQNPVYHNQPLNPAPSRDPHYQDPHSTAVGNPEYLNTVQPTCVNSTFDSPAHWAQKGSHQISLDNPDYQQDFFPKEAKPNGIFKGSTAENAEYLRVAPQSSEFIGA

[27] = Cell cycle arrest at G1 phase in human SGC7901 cells at 3 to 6 uM after 24 hrs by flow cytometry; type: functional, cell-based; conditions: SGC-7901; procedure, shortened: as §1
[28] = Antiproliferative activity against human HCC827 cells at 10 uM after 72 hrs by MTS assay; type: functional
[29] = test system: U-251; assay: Antiproliferative activity against human U251 cells at 10 uM after 72 hrs by MTS assay; type: functional
Procedure, shortened: (§4)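 Single-concentration screen. Cells at 4 × 10^4 cells/ml, seeded and incubated overnight, then given 10 µM compound in DMSO for 72 h (37 °C, 5% CO2), with DMSO-only controls. MTS added for 4 h and A490 read. Percent inhibition = (1 − OD490 treated/OD490 control) × 100, from triplicate experiments.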

[30] = molecular target: T2, Aurora kinase B; assay: Inhibition of recombinant Aur B (unknown origin) at 10 uM after 1 hr by microfluidic assay; procedure, shortened: as §2
[31] = Antiproliferative activity against human HCC827 cells after 72 hrs by MTS assay; type: functional, cell-based; conditions: HCC827, 72 h; procedure, shortened: as §3
[32] = molecular target: Vascular endothelial growth factor receptor 2 (Homo sapiens) (UniProt P35968); assay: Inhibition of recombinant KDR (unknown origin) at 10 uM after 1 hr by microfluidic assay; procedure, shortened: as §2
[33] = Antiproliferative activity against human SGC7901 cells at 10 uM after 72 hrs by MTS assay; type: functional, SGC-7901
[34] = Antiproliferative activity against human SKBR3 cells at 10 uM after 72 hrs by MTS assay; type: functional, SK-BR-3; procedure, shortened: as §4
[35] = molecular target: Epidermal growth factor receptor (Homo sapiens) (UniProt P00533); assay: Inhibition of recombinant EGFR (unknown origin) at 0.1 uM after 1 hr by microfluidic assay; procedure, shortened: as §2
[36] = molecular target: Platelet-derived growth factor receptor beta (Homo sapiens) (UniProt P09619); assay: Inhibition of recombinant PDGFRb (unknown origin) at 1 uM after 1 hr by microfluidic assay; procedure, shortened: as §2
[37] = test system: A549; assay: Antiproliferative activity against human A549 cells after 72 hrs by MTS assay; type: functional, cell-based; conditions: A549, 72 h; procedure, shortened: as §3
[38] = molecular target: T3, Mast/stem cell growth factor receptor Kit; assay: Inhibition of recombinant c-Kit (unknown origin) at 10 uM after 1 hr by microfluidic assay; procedure, shortened: as §2
[39] = molecular target: Platelet-derived growth factor receptor beta (Homo sapiens) (UniProt P09619); assay: Inhibition of recombinant PDGFRb (unknown origin) at 0.1 uM after 1 hr by microfluidic assay; procedure, shortened: as §2
[40] = Antiproliferative activity against human Bel7402 cells after 72 hrs by MTS assay; type: functional, cell-based; conditions: Bel-7402, 72 h; procedure, shortened: as §3
[41] = test system: NCI-H1975; assay: Antiproliferative activity against human NCI-H1975 cells at 10 uM after 72 hrs by MTS assay; type: functional; procedure, shortened: as §4
[42] = molecular target: Epidermal growth factor receptor (Homo sapiens) (UniProt P00533); assay: Inhibition of recombinant EGFR (unknown origin) at 10 uM after 1 hr by microfluidic assay; procedure, shortened: as §2

SMILES: O=C1Nc2ccccc2/C1=C/c1ccc(N2CCN(C(=O)CCCl)CC2)cc1
- Activity [1]: 49.21%
- Activity [2]: Active
- inhibition [3]: 11.8%
- inhibition [4]: 14.7%
- IC50 [5]: 0.587 µM
- Activity [6]: Active
- inhibition [7]: 3.56%
- Activity [8]: Active
- IC50 [9]: 2.76 µM
- IC50 [10]: 20.1 µM
- IC50 [11]: 2.85 µM
- Activity [12]: 54.9%
- Activity [13]: 66.63%
- IC50 [14]: > 30 µM
- Activity [15]: Active
- Activity [16]: Active
- inhibition [17]: 14.4%
- IC50 [18]: 0.071 µM
- inhibition [19]: 6%
- inhibition [20]: 56.4%
- inhibition [21]: 31.9%
- inhibition [22]: 42.4%
- Activity [23]: 59.46%
- inhibition [24]: 76%
- inhibition [25]: 53.5%
- inhibition [26]: 20%
- Activity [27]: Active
- Activity [28]: 56.47%
- Activity [29]: 20.43%
- inhibition [30]: 88.3%
- IC50 [31]: 12.7 µM
- inhibition [32]: 62.6%
- Activity [33]: 60.98%
- Activity [34]: 26.45%
- inhibition [35]: 19.1%
- inhibition [36]: 46.7%
- IC50 [37]: 3.04 µM
- inhibition [38]: 57.6%
- inhibition [39]: 13.6%
- IC50 [40]: 3.39 µM
- Activity [41]: 67.22%
- inhibition [42]: 24.3%
